Measurements taken from article PMC8526398 (Bioorganic & medicinal chemistry letters, 2021).

Legend:
EGFR/GRB2 PPI = details: cited from earlier work
[1] = Parallel artificial membrane permeability assay; type: in vitro ADME; details: PAMPA, 1% egg lecithin in n-dodecane
Procedure, shortened: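 Artificial membrane of 1% egg lecithin in n-dodecane. Test compound at 500 μM added to the donor side; incubated 5 h at room temperature. Compound in the receiving solution quantified by HPLC. Percent transport (%T) and apparent permeability coefficient (Papp, cm·s−1) calculated from previously reported equations; values given with SD.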

[2] = biological target: full-length human GRB2 (EGFR/GRB2 PPI) (Homo sapiens, UniProt P62993); type: binding
Chain of full-length human GRB2 (EGFR/GRB2 PPI) (P62993 whole entry): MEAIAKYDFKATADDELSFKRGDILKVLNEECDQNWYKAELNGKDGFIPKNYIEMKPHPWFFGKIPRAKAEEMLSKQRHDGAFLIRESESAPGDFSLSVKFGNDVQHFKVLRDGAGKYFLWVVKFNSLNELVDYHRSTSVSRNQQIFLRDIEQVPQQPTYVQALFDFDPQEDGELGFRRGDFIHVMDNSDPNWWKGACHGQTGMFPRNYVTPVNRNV

CC(=O)N[C@@H](Cc1ccc(OP(=O)(O)O)cc1)C(=O)NC1(C(=O)N[C@@H](CC(N)=O)C(=O)NCCCc2cccc3ccccc23)CCCCC1 [Compound 2]
IC50 relative to compound 1 (EGFR/GRB2 PPI): two orders of magnitude lower than 1

NC(=O)C[C@@H]1NC(=O)C2(CCCCC2)NC(=O)C[C@@H](c2ccc(CP(=O)(O)O)cc2)/C=C/C[C@@H](Cc2cccc3ccccc23)CNC1=O [Compound 3]
permeability through the artificial membrane (in words) [1]: poor permeability

NC(=O)C[C@@H]1NC(=O)C2(CCCCC2)NC(=O)[C@@H](CC(=O)O)[C@@H](c2ccc(CP(=O)(O)O)cc2)/C=C/C[C@@H](Cc2cccc3ccccc23)CNC1=O [Compound 4]
IC50 (EGFR/GRB2 PPI): 2 nM

NC(=O)C[C@@H]1NC(=O)C2(CCCCC2)NC(=O)C[C@@H](c2ccc(CC(=O)O)cc2)/C=C/C[C@@H](Cc2cccc3ccccc23)CNC1=O [Compound 7]
permeability through the artificial membrane (in words) [1]: good permeability

COC(=O)Cc1ccc([C@H]2/C=C/C[C@@H](Cc3cccc4ccccc34)CNC(=O)[C@H](CC(N)=O)NC(=O)C3(CCCCC3)NC(=O)C2)cc1 [Compound 8]
Ki [2]: > 20000 nM
